# Reference: ChEMBL document CHEMBL1799916, “Novel 3,5-bis(bromohydroxybenzylidene)piperidin-4-ones as coactivator-associated arginine methyltransferase 1 inhibitors: enzyme selectivity and cellular activity” (J Med Chem, 2011)
# The source made the active and inactive calls. No cut-off for these calls is given here.
# Assays:
# [1] = molecular target: T1, Histone-arginine methyltransferase CARM1 (Homo sapiens) (UniProt Q86X55); assay: Inhibition of CARM1-mediated methylation of SMB at 100 uM after 90 mins by scintillation counting in presence of S-adenosyl-l-[methyl-3H]methionine
# T1 sequence (whole entry): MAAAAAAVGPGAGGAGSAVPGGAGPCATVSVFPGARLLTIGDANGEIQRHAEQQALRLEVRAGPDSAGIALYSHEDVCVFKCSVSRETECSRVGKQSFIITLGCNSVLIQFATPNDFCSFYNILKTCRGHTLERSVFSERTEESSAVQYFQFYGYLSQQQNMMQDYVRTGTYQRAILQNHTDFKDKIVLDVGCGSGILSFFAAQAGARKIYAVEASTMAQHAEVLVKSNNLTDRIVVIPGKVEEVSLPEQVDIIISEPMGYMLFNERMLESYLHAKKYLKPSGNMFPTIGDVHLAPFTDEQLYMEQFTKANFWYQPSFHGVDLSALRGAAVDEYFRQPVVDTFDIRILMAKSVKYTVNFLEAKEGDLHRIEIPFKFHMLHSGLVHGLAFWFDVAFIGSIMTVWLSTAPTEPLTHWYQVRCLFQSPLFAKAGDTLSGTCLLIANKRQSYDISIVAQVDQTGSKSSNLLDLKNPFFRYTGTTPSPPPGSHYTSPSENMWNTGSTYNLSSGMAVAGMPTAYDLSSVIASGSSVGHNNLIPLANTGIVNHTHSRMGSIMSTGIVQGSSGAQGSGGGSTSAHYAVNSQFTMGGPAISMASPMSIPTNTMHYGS
# Outline: (§1)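 Compound at 100 μM with 0.1–0.2 μM recombinant enzyme and 0.5–1.5 μM substrate in PBS pH 7.4 containing [³H]AdoMet. Incubated 30 °C for 90 min, then SDS-PAGE, PVDF transfer and overnight film fluorography. Ponceau-stained substrate bands cut out and dpm counted by liquid scintillation.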
# [2] = molecular target: T2, Histone-lysine N-methyltransferase SETD7 (Homo sapiens, UniProt Q8WTS6); assay: Inhibition of SET7-mediated methylation of histone H3 after 90 mins by scintillation counting in presence of S-adenosyl-l-[methyl-3H]methionine
# T2 sequence (Q8WTS6 whole entry): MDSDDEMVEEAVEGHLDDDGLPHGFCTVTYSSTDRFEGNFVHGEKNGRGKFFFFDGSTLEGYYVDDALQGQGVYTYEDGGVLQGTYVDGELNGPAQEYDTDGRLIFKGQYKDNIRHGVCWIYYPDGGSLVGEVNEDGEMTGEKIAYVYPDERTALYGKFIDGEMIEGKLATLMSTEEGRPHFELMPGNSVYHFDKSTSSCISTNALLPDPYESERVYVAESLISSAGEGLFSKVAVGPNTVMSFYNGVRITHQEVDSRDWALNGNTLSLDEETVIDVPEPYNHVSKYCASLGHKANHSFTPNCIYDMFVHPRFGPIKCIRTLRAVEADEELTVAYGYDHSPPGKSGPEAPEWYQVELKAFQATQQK
# [3] = molecular target: T3, Histone-lysine N-methyltransferase SETD7 (Homo sapiens) (UniProt Q8WTS6); assay: Inhibition of SET7-mediated methylation of histone H3 at 100 uM after 90 mins by scintillation counting in presence of S-adenosyl-l-[methyl-3H]methionine; outline: as §1
# T3 sequence (whole entry): T2 sequence (Q8WTS6 whole entry)
# [4] = molecular target: T1, Histone-arginine methyltransferase CARM1 (Homo sapiens); assay: Inhibition of CARM1-mediated methylation of CA150 at 100 uM after 90 mins by scintillation counting in presence of S-adenosyl-l-[methyl-3H]methionine; outline: as §1
# [5] = molecular target: T1, Histone-arginine methyltransferase CARM1 (Homo sapiens); assay: Inhibition of CARM1-mediated methylation of histone H3 at 100 uM after 90 mins by scintillation counting in presence of S-adenosyl-l-[methyl-3H]methionine; outline: as §1
# [6] = molecular target: T1, Histone-arginine methyltransferase CARM1 (Homo sapiens); assay: Inhibition of CARM1-mediated methylation of PABP1 at 100 uM after 90 mins by scintillation counting in presence of S-adenosyl-l-[methyl-3H]methionine; outline: as §1
# [7] = molecular target: T4, Histone-lysine N-methyltransferase EHMT2 (Homo sapiens) (UniProt Q96KQ7); assay: Inhibition of G9a-mediated methylation of histone H3 at 100 uM after 90 mins by scintillation counting in presence of S-adenosyl-l-[methyl-3H]methionine; outline: as §1
# T4 sequence (whole entry): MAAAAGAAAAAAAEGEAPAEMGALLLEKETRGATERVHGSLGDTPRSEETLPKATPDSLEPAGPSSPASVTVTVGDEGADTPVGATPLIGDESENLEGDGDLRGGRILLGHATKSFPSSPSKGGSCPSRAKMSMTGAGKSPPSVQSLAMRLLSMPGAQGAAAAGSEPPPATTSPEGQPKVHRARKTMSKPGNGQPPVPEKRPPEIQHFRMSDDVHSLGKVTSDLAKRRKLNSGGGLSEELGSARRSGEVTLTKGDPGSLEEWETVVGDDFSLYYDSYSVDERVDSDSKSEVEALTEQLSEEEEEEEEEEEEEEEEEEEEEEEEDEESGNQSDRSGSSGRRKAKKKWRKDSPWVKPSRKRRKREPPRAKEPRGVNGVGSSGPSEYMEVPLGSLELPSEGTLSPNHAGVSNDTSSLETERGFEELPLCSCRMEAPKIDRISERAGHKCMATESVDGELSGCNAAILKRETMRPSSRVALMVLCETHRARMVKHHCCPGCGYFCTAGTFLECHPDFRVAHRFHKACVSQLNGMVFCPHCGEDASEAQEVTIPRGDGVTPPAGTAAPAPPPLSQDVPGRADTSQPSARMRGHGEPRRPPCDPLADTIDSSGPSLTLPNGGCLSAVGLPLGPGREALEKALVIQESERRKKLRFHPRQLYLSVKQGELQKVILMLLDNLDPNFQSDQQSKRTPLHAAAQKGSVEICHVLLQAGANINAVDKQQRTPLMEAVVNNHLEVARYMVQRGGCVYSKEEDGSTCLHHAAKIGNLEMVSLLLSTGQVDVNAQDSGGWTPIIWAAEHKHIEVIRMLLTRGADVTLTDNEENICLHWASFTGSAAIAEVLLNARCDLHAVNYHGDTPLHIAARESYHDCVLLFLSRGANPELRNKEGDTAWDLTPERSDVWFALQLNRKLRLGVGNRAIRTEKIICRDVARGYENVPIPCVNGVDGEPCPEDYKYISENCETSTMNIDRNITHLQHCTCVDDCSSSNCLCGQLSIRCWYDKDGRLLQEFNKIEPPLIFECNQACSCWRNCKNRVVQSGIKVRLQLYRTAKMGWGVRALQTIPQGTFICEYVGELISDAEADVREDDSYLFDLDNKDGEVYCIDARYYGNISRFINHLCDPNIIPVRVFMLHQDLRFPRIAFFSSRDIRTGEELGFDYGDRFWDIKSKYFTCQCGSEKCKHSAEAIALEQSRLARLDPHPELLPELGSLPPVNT
# [8] = molecular target: T5, Histone-arginine methyltransferase CARM1 (Homo sapiens, UniProt Q86X55); assay: Inhibition of CARM1-mediated methylation of PABP1 after 90 mins by scintillation counting in presence of S-adenosyl-l-[methyl-3H]methionine
# T5 sequence (Q86X55 whole entry): T1 sequence (whole entry)
# [9] = molecular target: Protein arginine N-methyltransferase 1 (Homo sapiens, UniProt Q99873); assay: Inhibition of PRMT1-mediated methylation of NPL3 after 90 mins by scintillation counting in presence of S-adenosyl-l-[methyl-3H]methionine
# Protein arginine N-methyltransferase 1, sequence (Q99873 whole entry): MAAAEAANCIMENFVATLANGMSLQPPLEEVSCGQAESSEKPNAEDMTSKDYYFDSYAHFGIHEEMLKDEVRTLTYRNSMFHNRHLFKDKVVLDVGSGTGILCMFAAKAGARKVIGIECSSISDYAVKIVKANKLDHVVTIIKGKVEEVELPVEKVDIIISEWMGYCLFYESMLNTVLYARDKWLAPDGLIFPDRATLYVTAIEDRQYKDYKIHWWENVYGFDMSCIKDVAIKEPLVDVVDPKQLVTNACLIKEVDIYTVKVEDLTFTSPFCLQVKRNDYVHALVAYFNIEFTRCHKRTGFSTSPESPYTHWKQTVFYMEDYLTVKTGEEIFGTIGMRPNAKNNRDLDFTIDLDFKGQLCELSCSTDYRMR
inhibition [1],IC50 [2] [µM],inhibition [3],inhibition [4],inhibition [5],inhibition [6],inhibition [7],IC50 [8] [µM],IC50 [9] [µM],SMILES
Active,149,inactive,Active,Active,Active,inactive,14.4,> 667,O=C1/C(=C/c2ccc(O)c(Br)c2)CN(CC(=O)c2ccccc2)C/C1=C\c1ccc(O)c(Br)c1
Active,174,inactive,Active,Active,Active,inactive,8.1,> 667,O=C1/C(=C/c2ccc(O)c(Br)c2)CN(Cc2cccc(Cl)c2)C/C1=C\c1ccc(O)c(Br)c1
Active,> 667,inactive,Active,Active,Active,inactive,8.6,> 667,O=C1/C(=C/c2ccc(O)c(Br)c2)CN(Cc2ccccc2)C/C1=C\c1ccc(O)c(Br)c1
